Test results taken from ChEMBL document CHEMBL4257575, “Discovery of Novel Flavonoid Dimers To Reverse Multidrug Resistance Protein 1 (MRP1, ABCC1) Mediated Drug Resistance in Cancers Using a High Throughput Platform with "Click Chemistry"” (J Med Chem, 2018).

tested on: not listed separately; test: Cytotoxicity against human 2008/MRP1 cells assessed as cell survival at 2 uM after 5 days by MTS assay relative to control; assay type: cell-based; details: read-out: Survival

Compared with `O=c1cc(-c2ccc(OCCOCCn3cc(CCCOc4ccc(-c5cc(=O)c6ccc(F)cc6o5)cc4)nn3)cc2)oc2ccccc12`, `O=c1cc(-c2ccccc2)oc2cc(OCCCCc3cn(CCOCCOCCOc4ccc(-c5cc(=O)c6cc(F)ccc6o5)cc4)nn3)ccc12` is higher in viability at 120 h, 2 µM: 91% for the first, 92% for the second.

First: O=c1cc(-c2ccc(OCCOCCOCCn3cc(CN(CCOc4ccc5c(=O)cc(-c6ccccc6)oc5c4)Cc4ccccc4)nn3)cc2)oc2ccccc12
Second: O=c1cc(-c2ccc(OCCOCCn3cc(CN(CCOc4ccc5c(=O)cc(-c6ccccc6)oc5c4)Cc4ccccc4)nn3)cc2)oc2ccccc12
The viability at 120 h, 2 µM of the first is lower: 74% for the first, 97% for the second.

Going from `O=c1cc(-c2ccc(OCCCc3cn(CCOCCOCCOc4ccc(-c5oc6ccccc6c(=O)c5OCc5ccccc5)cc4)nn3)cc2)oc2ccccc12` to `O=c1cc(-c2ccc(OCCCc3cn(CCOCCOCCOc4ccc(-c5oc6ccccc6c(=O)c5OCc5ccccc5)cc4)nn3)cc2)oc2cc(F)ccc12`, the viability at 120 h, 2 µM rises from 39% to 97%.

Compared with `O=C(/C=C/c1ccc(OCCCCc2cn(CCOCCOc3ccc(-c4cc(=O)c5ccccc5o4)cc3)nn2)cc1)c1ccc(F)cc1O`, `O=C(/C=C/c1ccc(OCCCCc2cn(CCOCCOc3ccc(-c4cc(=O)c5ccccc5o4)cc3)nn2)cc1)c1ccccc1O` is lower in viability at 120 h, 2 µM: 90% for the first, 83% for the second.

First: O=c1[nH]c(-c2ccc(OCCCc3cn(CCOCCOc4ccc5c(=O)cc(-c6ccccc6)oc5c4)nn3)cc2)nc2ccccc12
Second: Cc1ccc2oc(-c3ccc(OCCCCc4cn(CCOCCOc5ccc6c(=O)cc(-c7ccccc7)oc6c5)nn4)cc3)cc(=O)c2c1
The viability at 120 h, 2 µM of the first is lower: 65% for the first, 93% for the second.

Compared with `Cc1ccc2oc(-c3ccc(OCCCCc4cn(CCOCCOCCOc5ccc6c(=O)cc(-c7ccccc7)oc6c5)nn4)cc3)cc(=O)c2c1`, `COCOc1cc(OCc2ccccc2)c2c(=O)cc(-c3ccc(OCCCc4cn(CCOCCOc5ccc(-c6cc(=O)c7ccccc7o6)cc5)nn4)cc3)oc2c1` is higher in viability at 120 h, 2 µM: 89% for the first, 95% for the second.

First: COc1cccc(COc2c(-c3ccc(OCCOCCn4cc(COCCOc5ccc6c(=O)cc(-c7ccccc7)oc6c5)nn4)cc3)oc3ccccc3c2=O)c1
Second: O=c1cc(-c2ccccc2)oc2cc(OCCOCc3cn(CCOCCOc4ccc(-c5oc6ccccc6c(=O)c5OCc5ccccc5)cc4)nn3)ccc12
The viability at 120 h, 2 µM of the first is higher: 88% for the first, 85% for the second.

First: O=c1cc(-c2ccc(OCCOCCn3cc(CN(Cc4ccccc4)Cc4cn(CCOCCOc5ccc(-c6cc(=O)c7ccccc7o6)cc5)nn4)nn3)cc2)oc2ccccc12
Second: O=c1cc(-c2ccccc2)oc2cc(OCCOCCn3cc(CN(CCOc4ccc5c(=O)cc(-c6ccccc6)oc5c4)Cc4ccccc4)nn3)ccc12
The viability at 120 h, 2 µM of the first is higher: 92% for the first, 80% for the second.

Work on `O=c1cc(-c2ccc(OCCCc3cn(CCOCCOc4cccc(-c5oc6ccccc6c(=O)c5OCc5ccccc5)c4)nn3)cc2)oc2cc(F)ccc12` yielded a viability at 120 h, 2 µM of 99%.

biological target: T1, Multidrug resistance-associated protein 1 (Homo sapiens, UniProt P33527); test: Inhibition of MRP1 in human 2008/MRP1 cells assessed as potentiation of doxorubicin-induced cytotoxicity by measuring cell survival at 1 uM after 5 days by MTS assay relative to control; assay type: cell-based; details: 120 h
In short: (§1)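 2008/MRP1 cells (retroviral human MRP1 transfectant; RPMI 1640, 10% FBS) at 4,000 per well, with 100 nM doxorubicin plus crude, unpurified click products in DMSO: 2 µM in the primary screen, 1 µM in the secondary. Incubated 5 days at 37 °C. MTS/PMS added for 2 h at 37 °C, absorbance read at 490 nm. % survival is relative to wells without DOX or product. Run in triplicate, at least three experiments.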

T1 sequence (P33527 whole entry): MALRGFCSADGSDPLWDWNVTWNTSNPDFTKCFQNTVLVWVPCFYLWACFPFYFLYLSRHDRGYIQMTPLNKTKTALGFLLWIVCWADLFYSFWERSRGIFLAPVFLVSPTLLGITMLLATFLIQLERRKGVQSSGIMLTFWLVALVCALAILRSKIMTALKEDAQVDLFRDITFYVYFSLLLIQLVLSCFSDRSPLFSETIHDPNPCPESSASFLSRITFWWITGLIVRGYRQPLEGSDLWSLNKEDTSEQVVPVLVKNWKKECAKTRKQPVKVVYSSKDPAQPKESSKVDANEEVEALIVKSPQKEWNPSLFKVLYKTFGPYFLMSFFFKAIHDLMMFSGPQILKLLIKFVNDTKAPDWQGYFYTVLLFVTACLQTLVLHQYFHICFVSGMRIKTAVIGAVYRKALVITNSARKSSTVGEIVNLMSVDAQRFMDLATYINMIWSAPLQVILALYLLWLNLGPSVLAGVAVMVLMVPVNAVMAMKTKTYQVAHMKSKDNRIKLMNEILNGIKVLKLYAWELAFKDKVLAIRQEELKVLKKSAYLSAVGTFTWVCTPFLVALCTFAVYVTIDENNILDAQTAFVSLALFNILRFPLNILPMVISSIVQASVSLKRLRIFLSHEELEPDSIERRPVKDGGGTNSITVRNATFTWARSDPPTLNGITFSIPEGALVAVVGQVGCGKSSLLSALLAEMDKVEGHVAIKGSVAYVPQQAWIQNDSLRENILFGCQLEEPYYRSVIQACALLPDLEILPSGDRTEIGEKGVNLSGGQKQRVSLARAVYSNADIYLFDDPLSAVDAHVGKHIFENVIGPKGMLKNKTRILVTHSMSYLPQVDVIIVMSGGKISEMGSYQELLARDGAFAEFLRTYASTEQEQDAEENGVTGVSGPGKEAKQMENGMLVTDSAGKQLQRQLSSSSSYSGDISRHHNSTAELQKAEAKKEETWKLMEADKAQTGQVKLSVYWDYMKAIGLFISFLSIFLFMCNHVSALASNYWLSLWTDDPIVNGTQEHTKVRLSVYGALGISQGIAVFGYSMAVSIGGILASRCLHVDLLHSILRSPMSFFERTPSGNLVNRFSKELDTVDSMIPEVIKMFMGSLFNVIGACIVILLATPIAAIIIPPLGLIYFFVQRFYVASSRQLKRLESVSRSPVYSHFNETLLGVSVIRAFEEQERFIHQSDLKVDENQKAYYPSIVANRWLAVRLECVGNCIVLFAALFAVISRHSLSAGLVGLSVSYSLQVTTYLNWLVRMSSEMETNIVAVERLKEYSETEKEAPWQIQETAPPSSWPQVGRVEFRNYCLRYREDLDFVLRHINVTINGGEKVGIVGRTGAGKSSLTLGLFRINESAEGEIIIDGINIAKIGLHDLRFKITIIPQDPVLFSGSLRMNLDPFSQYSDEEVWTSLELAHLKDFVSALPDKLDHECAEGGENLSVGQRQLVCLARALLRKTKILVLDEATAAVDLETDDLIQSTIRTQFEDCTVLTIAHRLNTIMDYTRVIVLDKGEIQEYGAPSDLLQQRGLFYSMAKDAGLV

First: O=c1cc(-c2ccc(OCCOCCn3cc(CCCOc4ccc(-c5cc(=O)c6ccc(F)cc6o5)cc4)nn3)cc2)oc2ccccc12
Second: O=c1cc(-c2ccccc2)oc2cc(OCCCCc3cn(CCOCCOCCOc4ccc(-c5cc(=O)c6cc(F)ccc6o5)cc4)nn3)ccc12
The Survival of the first is lower: 29% for the first, 59% for the second.

First: O=c1cc(-c2ccc(OCCOCCOCCn3cc(CN(CCOc4ccc5c(=O)cc(-c6ccccc6)oc5c4)Cc4ccccc4)nn3)cc2)oc2ccccc12
Second: O=c1cc(-c2ccc(OCCOCCn3cc(CN(CCOc4ccc5c(=O)cc(-c6ccccc6)oc5c4)Cc4ccccc4)nn3)cc2)oc2ccccc12
The Survival of the first is higher: 48 to 63% for the first, 29% for the second.

Going from `O=c1cc(-c2ccc(OCCCc3cn(CCOCCOCCOc4ccc(-c5oc6ccccc6c(=O)c5OCc5ccccc5)cc4)nn3)cc2)oc2ccccc12` to `O=c1cc(-c2ccc(OCCCc3cn(CCOCCOCCOc4ccc(-c5oc6ccccc6c(=O)c5OCc5ccccc5)cc4)nn3)cc2)oc2cc(F)ccc12`, the Survival falls from 62% to 53%.

First: O=C(/C=C/c1ccc(OCCCCc2cn(CCOCCOc3ccc(-c4cc(=O)c5ccccc5o4)cc3)nn2)cc1)c1ccc(F)cc1O
Second: O=C(/C=C/c1ccc(OCCCCc2cn(CCOCCOc3ccc(-c4cc(=O)c5ccccc5o4)cc3)nn2)cc1)c1ccccc1O
The Survival of the first is higher: 66% for the first, 56% for the second.

First: O=c1[nH]c(-c2ccc(OCCCc3cn(CCOCCOc4ccc5c(=O)cc(-c6ccccc6)oc5c4)nn3)cc2)nc2ccccc12
Second: Cc1ccc2oc(-c3ccc(OCCCCc4cn(CCOCCOc5ccc6c(=O)cc(-c7ccccc7)oc6c5)nn4)cc3)cc(=O)c2c1
The Survival of the first is higher: 70% for the first, 46% for the second.

Compared with `Cc1ccc2oc(-c3ccc(OCCCCc4cn(CCOCCOCCOc5ccc6c(=O)cc(-c7ccccc7)oc6c5)nn4)cc3)cc(=O)c2c1`, `COCOc1cc(OCc2ccccc2)c2c(=O)cc(-c3ccc(OCCCc4cn(CCOCCOc5ccc(-c6cc(=O)c7ccccc7o6)cc5)nn4)cc3)oc2c1` is lower in Survival: 65% for the first, 64% for the second.

Going from `COc1cccc(COc2c(-c3ccc(OCCOCCn4cc(COCCOc5ccc6c(=O)cc(-c7ccccc7)oc6c5)nn4)cc3)oc3ccccc3c2=O)c1` to `O=c1cc(-c2ccccc2)oc2cc(OCCOCc3cn(CCOCCOc4ccc(-c5oc6ccccc6c(=O)c5OCc5ccccc5)cc4)nn3)ccc12`, the Survival falls from 71% to 56%.

Going from `O=c1cc(-c2ccc(OCCOCCn3cc(CN(Cc4ccccc4)Cc4cn(CCOCCOc5ccc(-c6cc(=O)c7ccccc7o6)cc5)nn4)nn3)cc2)oc2ccccc12` to `O=c1cc(-c2ccccc2)oc2cc(OCCOCCn3cc(CN(CCOc4ccc5c(=O)cc(-c6ccccc6)oc5c4)Cc4ccccc4)nn3)ccc12`, the Survival falls from 79% to 54%.

`O=c1cc(-c2ccc(OCCCc3cn(CCOCCOc4cccc(-c5oc6ccccc6c(=O)c5OCc5ccccc5)c4)nn3)cc2)oc2cc(F)ccc12` gave a Survival of 55%.

species: Homo sapiens; test: Inhibition of P-gp in human LCC6MDR cells assessed as potentiation of paclitaxel-induced cytotoxicity by measuring fold reduction in paclitaxel IC50 at 1 uM after 5 days by MTS assay relative to paclitaxel alone; assay type: cell-based; details: not given

First: O=c1cc(-c2ccc(OCCOCCn3cc(CCCOc4ccc(-c5cc(=O)c6ccc(F)cc6o5)cc4)nn3)cc2)oc2ccccc12
Second: Cc1ccc2oc(-c3ccc(OCCCCc4cn(CCOCCOc5ccc6c(=O)cc(-c7ccccc7)oc6c5)nn4)cc3)cc(=O)c2c1
The Ratio IC50 of the first is higher: 63.5 for the first, 54.7 for the second.

Compared with `O=c1cc(-c2ccc(OCCOCCOCCn3cc(CN(CCOc4ccc5c(=O)cc(-c6ccccc6)oc5c4)Cc4ccccc4)nn3)cc2)oc2ccccc12`, `O=c1cc(-c2ccc(OCCOCCn3cc(CN(CCOc4ccc5c(=O)cc(-c6ccccc6)oc5c4)Cc4ccccc4)nn3)cc2)oc2ccccc12` is higher in Ratio IC50: 31.7 for the first, 38.7 for the second.

tested on: L929; test: Cytotoxicity against mouse L929 cells assessed as reduction in cell survival after 5 days by MTS assay; assay type: cell-based; details: L929, 120 h

`O=c1cc(-c2ccc(OCCOCCn3cc(CCCOc4ccc(-c5cc(=O)c6ccc(F)cc6o5)cc4)nn3)cc2)oc2ccccc12` and `Cc1ccc2oc(-c3ccc(OCCCCc4cn(CCOCCOc5ccc6c(=O)cc(-c7ccccc7)oc6c5)nn4)cc3)cc(=O)c2c1` cannot be ordered by IC50: greater than 100 µM for the first, greater than 100 µM for the second.

`O=c1cc(-c2ccc(OCCOCCOCCn3cc(CN(CCOc4ccc5c(=O)cc(-c6ccccc6)oc5c4)Cc4ccccc4)nn3)cc2)oc2ccccc12` and `O=c1cc(-c2ccc(OCCOCCn3cc(CN(CCOc4ccc5c(=O)cc(-c6ccccc6)oc5c4)Cc4ccccc4)nn3)cc2)oc2ccccc12` cannot be ordered by IC50: greater than 100 µM for the first, greater than 100 µM for the second.

With `CN(C)C(=O)CCSC(SCCC(=O)O)c1cccc(/C=C/c2ccc3ccc(Cl)cc3n2)c1` (stereo not given) [MK-571] the IC50 was greater than 100 µM.

biological target: T1, Multidrug resistance-associated protein 1; test: Inhibition of MRP1 in human 2008/MRP1 cells assessed as potentiation of doxorubicin-induced cytotoxicity by measuring cell survival at 2 uM after 5 days by MTS assay relative to control; assay type: cell-based; details: 120 h; in short: as §1

Going from `O=c1cc(-c2ccc(OCCOCCn3cc(CCCOc4ccc(-c5cc(=O)c6ccc(F)cc6o5)cc4)nn3)cc2)oc2ccccc12` to `O=c1cc(-c2ccccc2)oc2cc(OCCCCc3cn(CCOCCOCCOc4ccc(-c5cc(=O)c6cc(F)ccc6o5)cc4)nn3)ccc12`, the Survival rises from 21% to 47%.

Compared with `O=c1cc(-c2ccc(OCCOCCOCCn3cc(CN(CCOc4ccc5c(=O)cc(-c6ccccc6)oc5c4)Cc4ccccc4)nn3)cc2)oc2ccccc12`, `O=c1cc(-c2ccc(OCCOCCn3cc(CN(CCOc4ccc5c(=O)cc(-c6ccccc6)oc5c4)Cc4ccccc4)nn3)cc2)oc2ccccc12` is lower in Survival: 45% for the first, 26% for the second.

Compared with `O=c1cc(-c2ccc(OCCCc3cn(CCOCCOCCOc4ccc(-c5oc6ccccc6c(=O)c5OCc5ccccc5)cc4)nn3)cc2)oc2ccccc12`, `O=c1cc(-c2ccc(OCCCc3cn(CCOCCOCCOc4ccc(-c5oc6ccccc6c(=O)c5OCc5ccccc5)cc4)nn3)cc2)oc2cc(F)ccc12` is lower in Survival: 45% for the first, 37% for the second.

Compared with `O=C(/C=C/c1ccc(OCCCCc2cn(CCOCCOc3ccc(-c4cc(=O)c5ccccc5o4)cc3)nn2)cc1)c1ccc(F)cc1O`, `O=C(/C=C/c1ccc(OCCCCc2cn(CCOCCOc3ccc(-c4cc(=O)c5ccccc5o4)cc3)nn2)cc1)c1ccccc1O` is lower in Survival: 42% for the first, 39% for the second.

First: O=c1[nH]c(-c2ccc(OCCCc3cn(CCOCCOc4ccc5c(=O)cc(-c6ccccc6)oc5c4)nn3)cc2)nc2ccccc12
Second: Cc1ccc2oc(-c3ccc(OCCCCc4cn(CCOCCOc5ccc6c(=O)cc(-c7ccccc7)oc6c5)nn4)cc3)cc(=O)c2c1
The Survival of the first is higher: 49% for the first, 34% for the second.

Compared with `Cc1ccc2oc(-c3ccc(OCCCCc4cn(CCOCCOCCOc5ccc6c(=O)cc(-c7ccccc7)oc6c5)nn4)cc3)cc(=O)c2c1`, `COCOc1cc(OCc2ccccc2)c2c(=O)cc(-c3ccc(OCCCc4cn(CCOCCOc5ccc(-c6cc(=O)c7ccccc7o6)cc5)nn4)cc3)oc2c1` is higher in Survival: 33% for the first, 39% for the second.

Compared with `COc1cccc(COc2c(-c3ccc(OCCOCCn4cc(COCCOc5ccc6c(=O)cc(-c7ccccc7)oc6c5)nn4)cc3)oc3ccccc3c2=O)c1`, `O=c1cc(-c2ccccc2)oc2cc(OCCOCc3cn(CCOCCOc4ccc(-c5oc6ccccc6c(=O)c5OCc5ccccc5)cc4)nn3)ccc12` is lower in Survival: 47% for the first, 46% for the second.

Going from `O=c1cc(-c2ccc(OCCOCCn3cc(CN(Cc4ccccc4)Cc4cn(CCOCCOc5ccc(-c6cc(=O)c7ccccc7o6)cc5)nn4)nn3)cc2)oc2ccccc12` to `O=c1cc(-c2ccccc2)oc2cc(OCCOCCn3cc(CN(CCOc4ccc5c(=O)cc(-c6ccccc6)oc5c4)Cc4ccccc4)nn3)ccc12`, the Survival falls from 49% to 46%.

For `O=c1cc(-c2ccc(OCCCc3cn(CCOCCOc4cccc(-c5oc6ccccc6c(=O)c5OCc5ccccc5)c4)nn3)cc2)oc2cc(F)ccc12`, the Survival was 45%.
